Active and inactive are the calls of the source. No cut-off for these calls is given here.

One data set relates to HepG2. The data set is described as follows: Antiproliferative activity against human HepG2 cells after 72 hrs by MTT assay. The format is functional, cell-based. Conditions: HepG2, 72 h. In outline:
(§1)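 Cells seeded and held 24 h at 37 °C, 5% CO2, then exposed to a concentration series in medium with 0.1% DMSO for 72 h. MTT (5 mg/mL in PBS) added for 4 h and OD read at 490 nm. IC50 taken from dose-response curves; mean ± SD of at least three independent experiments.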
Background: Tetrazolium assays rely on reduction of a dye to a coloured formazan, in cell work by metabolically active cells.

The test system of data set [1] is K562. The data set is described as follows: Antiproliferative activity against human K562 cells after 72 hrs by MTT assay. The format is functional, cell-based. Particulars: K562, 72 h. In outline: as §1
For another data set, the system named is A549. The data set is described as follows: Antiproliferative activity against human A549 cells after 72 hrs by MTT assay. The format is functional, cell-based. Conditions: A549, 72 h. The method in brief: as §1
Data set [2] has as its system K562. The data set is described as follows: Antiproliferative activity against human K562 cells at 1 uM after 72 hrs by MTT assay. The format is functional, cell-based.
Data set [3] deals with K562. The data set is described as follows: Antiproliferative activity against human K562 cells at 0.1 uM after 72 hrs by MTT assay relative to control. The format is functional.
The nature of data set [4]: Inhibition of porcine brain tubulin polymerization after 30 mins by spectrophotometric method. On the set-up: species or system Sus scrofa. The method in brief: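 Purified tubulin (2 mg/mL) in PEM buffer (80 mM PIPES pH 6.9, 0.5 mM EGTA, 2 mM MgCl2, 15% glycerol), preincubated on ice with compound or DMSO vehicle, then GTP added. Absorbance at 340 nm followed at 37 °C for 30 min. IC50 derived from area under the polymerization curve.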

Another data set has as its system H22. The data set is described as follows: Antitumor activity against mouse H22 cells implanted in ICR mouse assessed as tumor growth inhibition at 8 mg/kg, iv administered once in 2 days for 21 days relative to control. The format is functional. Conditions: read-out: TGI. In outline: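 Male ICR mice, five weeks old, inoculated s.c. in the right flank with 1 × 10^6 H22 cells. After one day, randomized into groups of six. Given i.v. 15 or 30 mg/kg daily for 21 days in 10% DMF/2% Tween 80/88% saline, or 8 mg/kg every 2 days; vehicle control given i.v. Tumors excised and weighed; inhibition (%) = (1 − treated/control mean tumor weight) × 100.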

A further data set deals with Mus musculus. The data set is described as follows: Toxicity in ICR mouse implanted with mouse H22 cells assessed as decrease in body weight at 8 mg/kg, iv administered once in 2 days for 21 days. The format is organism-based. Particulars: in vivo. The method in brief:
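H22 s.c. allograft in male ICR mice, groups of six. Dosing i.v. at 15 or 30 mg/kg once daily for 21 days (10% DMF/2% Tween 80/88% saline), or 8 mg/kg once every 2 days. Body weight recorded every 2 days.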

Broadly, the IC50 is the concentration at which inhibition is half-maximal. Read a high IC50 as weaker potency. With `COc1ccc(/C=C(\C#N)[S+]([O-])c2cc(OC)c(OC)c(OC)c2)cc1O` (stereo unspecified), the concentration for half-maximal inhibition (IC50) with HepG2 was above 1000 nM; in the data set with K562 [1] it was above 1000 nM; with A549, above 5000 nM.

Consider `COc1cc(S(=O)(=O)/C=C/c2ccc(C)cc2)cc(OC)c1OC`, for which the outcome with K562 [2] and in the data set with K562 [3] was Active.

As to `COc1ccc(/C=C/S(=O)(=O)c2cc(OC)c(OC)c(OC)c2)cc1OC`, the outcome in the data set with K562 [2] and in the data set on K562 [3] was Active.

In the case of `COc1ccc(/C=C/[S+]([O-])c2cc(OC)c(OC)c(OC)c2)cc1O` (stereo unspecified), the 50% inhibitory concentration (IC50) is 307 nM in the data set with HepG2, 7180 nM in data set [4], 258 nM in the data set on K562 [1] and 1460 nM with A549.

With `COc1ccc(/C=C/[S+]([O-])c2cc(OC)c(OC)c(OC)c2)cc1N` (stereo unspecified), the IC50 was found to be 753 nM in the data set on HepG2, 746 nM in the data set with K562 [1] and 2350 nM in the data set on A549.

`COc1ccc(/C=C(\F)S(=O)(=O)c2cc(OC)c(OC)c(OC)c2)cc1O`: the IC50 was 591 nM with HepG2, 473 nM with K562 [1] and 1310 nM in the data set on A549.

Turning to `COc1ccc(/C=C/C(=O)c2cc(OC)c(OC)c(OC)c2)cc1O`, the half-inhibitory concentration (IC50) with HepG2 amounted to 102 nM; in data set [4] it was 3690 nM; in the data set on K562 [1] it was 60 nM; in the data set on A549 it was 387 nM.

On to `COc1cc(S(=O)(=O)/C=C/c2ccc(F)cc2)cc(OC)c1OC`, for which the outcome in the data set with K562 [2] and with K562 [3] was Active.

As for `CC(=O)O[C@H]1C(=O)[C@@]2(C)[C@H]([C@H](OC(=O)c3ccccc3)[C@]3(O)C[C@H](OC(=O)[C@H](O)[C@@H](NC(=O)c4ccccc4)c4ccccc4)C(C)=C1C3(C)C)[C@]1(OC(C)=O)CO[C@@H]1C[C@@H]2O` [PACLITAXEL], the inhibition in vivo at 8 mg/kg in the data set on H22 stood at 74.6%. The Activity result in the data set with Mus musculus was “Toxic”.

As to `COc1ccc(/C=C(\Cl)[S+]([O-])c2cc(OC)c(OC)c(OC)c2)cc1O` (stereo unspecified), the IC50 was 243 nM with HepG2, 3830 nM in data set [4], 183 nM with K562 [1] and 1200 nM in the data set on A549.

Consider `COc1cc(S(=O)(=O)/C=C/c2ccc(N(C)C)cc2)cc(OC)c1OC`, for which the result with K562 [2] and in the data set on K562 [3] was Active.

Turning to `COc1ccc(/C=C(\C#N)S(=O)(=O)c2cc(OC)c(OC)c(OC)c2)cc1O`, the IC50 in the data set on HepG2 was above 1000 nM; in the data set with K562 [1] it was above 1000 nM; in the data set with A549 it was above 5000 nM.

As for `COc1cc(S(=O)(=O)/C=C/c2ccc(O)cc2)cc(OC)c1OC`, the outcome in the data set on K562 [2] and in the data set on K562 [3] was Active.

Consider `COc1cc(S(=O)(=O)/C=C/c2ccccc2)cc(OC)c1OC`, for which the result in the data set on K562 [2] and with K562 [3] was Active.

`COc1cc(S(=O)(=O)/C=C/c2ccc([N+](=O)[O-])cc2)cc(OC)c1OC`: the result with K562 [2] and with K562 [3] was Active.

For the compound `COc1ccc(/C=C/S(=O)(=O)c2cc(OC)c(OC)c(OC)c2)cc1`, the result in the data set with K562 [2] and with K562 [3] was Active.

For the compound `COc1cc(S(=O)(=O)/C=C/c2ccc(O)c(O)c2)cc(OC)c1OC`, the outcome with K562 [2] was Active. For the same compound, the result with K562 [3] was inactive.

For the compound `COc1ccc(/C=C(\C)[S+]([O-])c2cc(OC)c(OC)c(OC)c2)cc1O` (stereo unspecified), the concentration for half-maximal inhibition (IC50) in the data set with HepG2 is above 1000 nM; with K562 [1], above 1000 nM; in the data set on A549, above 5000 nM.

Consider `COc1ccc(/C=C/S(=O)(=O)c2cc(OC)c(OC)c(OC)c2)cc1O`, for which the half-inhibitory concentration (IC50) is 267 nM in the data set with HepG2, 8230 nM in data set [4], 219 nM in the data set on K562 [1] and 2280 nM with A549. Moreover, the outcome with K562 [2] was Active. The Activity with K562 [3] was 35.3%.

In the case of `COc1cc(/C=C/S(=O)(=O)c2cc(OC)c(OC)c(OC)c2)cc(OC)c1OC`, the result with K562 [2] and with K562 [3] was Active.

On to `COc1ccc(/C=C(\Cl)S(=O)(=O)c2cc(OC)c(OC)c(OC)c2)cc1O`, for which the half-inhibitory concentration (IC50) with HepG2 was above 1000 nM; in the data set on K562 [1], above 1000 nM; in the data set with A549, above 5000 nM.

As to `COc1ccc(/C=C(\C)S(=O)(=O)c2cc(OC)c(OC)c(OC)c2)cc1O`, the 50% inhibitory concentration (IC50) with HepG2 was determined as 710 nM; with K562 [1] it was 580 nM; in the data set with A549, 2730 nM.

Turning to `CO/C(=C\c1ccc(OC)c(O)c1)S(=O)(=O)c1cc(OC)c(OC)c(OC)c1`, the figures for the IC50 in the data set with HepG2, in the data set on K562 [1] and in the data set with A549 were 599 nM, 190 nM and 2880 nM, respectively.

As for `COc1ccc(/C=C/S(=O)(=O)c2cc(OC)c(OC)c(OC)c2)cc1F`, the result in the data set on K562 [2] and in the data set with K562 [3] was Active.

For the origin of these results see ChEMBL document CHEMBL4270633, “Discovery of novel vinyl sulfone derivatives as anti-tumor agents with microtubule polymerization inhibitory and vascular disrupting activities” (Eur J Med Chem, 2018).
